From ChEMBL document CHEMBL4251626, “4β-amidotriazole linked podophyllotoxin congeners: DNA topoisomerase-IIα inhibition and potential anticancer agents for prostate cancer” (Eur J Med Chem, 2018)
The source made the active and inactive calls. No cut-off for these calls is given here.

test system: HT-29; assay: Antiproliferative activity against human HT-29 cells after 48 hrs by MTT assay; assay type: functional, cell-based; conditions: HT-29, 48 h
Summary of the method: (§1)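 Cells in DMEM/10% FBS pre-incubated 24 h at 37 °C, then compound-treated 48 h (10 mM DMSO stock diluted in medium). MTT (10 µL of 5 mg/mL) added for 4 h; formazan dissolved in DMSO, absorbance read at 570 nm. IC50 = 50% inhibitory concentration, mean of three individual experiments.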

Row | Compound | IC50 [nM]
1 | COc1ccc(-n2cc(C(=O)NC3c4cc5c(cc4[C@@H](c4cc(OC)c(OC)c(OC)c4)[C@H]4C(=O)OC[C@H]34)OCO5)nn2)cc1 (single isomer, unassigned) | 11400

test system: DU-145; assay: Cell cycle arrest in human DU145 cells assessed as accumulation at G2/M phase at 0.5 uM after 24 hrs by propidium iodide staining based flow cytometry relative to control; assay type: functional; conditions: not given
Summary of the method: (§2)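 DU-145 cells (2x10^5/well) serum-starved 24 h to synchronize, then treated in complete medium for 24 h. Harvested and fixed in 70% ethanol at -20 °C for 30 min. RNase A (0.1 mg/mL, 37 °C, 30 min), then propidium iodide (50 µg/mL, 30 min on ice, dark). DNA content measured by flow cytometry.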

Row | Compound | Activity [%]
2 | COc1ccc(-n2cc(C(=O)NC3c4cc5c(cc4[C@@H](c4cc(OC)c(OC)c(OC)c4)[C@H]4C(=O)OC[C@H]34)OCO5)nn2)cc1 (single isomer, unassigned) | 56.71

test system: DU-145; assay: Induction of ROS production in human DU145 cells after 24 hrs by DCFDA staining based fluorescence microscopic method; assay type: functional, cell-based; conditions: not given
Summary of the method: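 DU-145 cells (2x10^5/well) plated overnight, then treated 24 h at indicated concentrations. Medium replaced with DCFDA (10 µM) for 30 min at room temperature in the dark. After PBS washes, fluorescence was imaged by microscopy and reported as mean fluorescence intensity.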

Row | Compound | Activity
3 | COc1ccc(-n2cc(C(=O)NC3c4cc5c(cc4[C@@H](c4cc(OC)c(OC)c(OC)c4)[C@H]4C(=O)OC[C@H]34)OCO5)nn2)cc1 (single isomer, unassigned) | Dose-dependent effect

test system: A549; assay: Antiproliferative activity against human A549 cells after 48 hrs by MTT assay; assay type: functional, cell-based; conditions: A549, 48 h; summary of the method: as §1

Row | Compound | IC50 [nM]
4 | COc1ccc(-n2cc(C(=O)NC3c4cc5c(cc4[C@@H](c4cc(OC)c(OC)c(OC)c4)[C@H]4C(=O)OC[C@H]34)OCO5)nn2)cc1 (single isomer, unassigned) | 1610

test system: DU-145; assay: Induction of mitochondrial membrane potential loss in human DU145 cells […] at 0.5 to 1 uM after 24 hrs by JC1 staining based flow cytometry; assay type: functional, cell-based; conditions: not given
Summary of the method: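 Cells (2x10^5/well) treated 24 h, trypsinized and pelleted (400 g, 5 min). Incubated with freshly made JC-1 working solution for 15 min at 37 °C, washed twice in assay buffer. Analysed by flow cytometry as percentage of J-aggregate versus J-monomer cells.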

Row | Compound | Activity
5 | COc1ccc(-n2cc(C(=O)NC3c4cc5c(cc4[C@@H](c4cc(OC)c(OC)c(OC)c4)[C@H]4C(=O)OC[C@H]34)OCO5)nn2)cc1 (single isomer, unassigned) | Active

test system: DU-145; assay: Induction of apoptosis in human DU145 cells assessed as nuclear condensation at 0.5 to 1 uM after 24 hrs by Hoechst staining based fluorescence microscopic method; assay type: functional, cell-based; conditions: not given
Summary of the method: (§3)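 DU-145 cells (1x10^5/well) incubated overnight, then treated 24 h. After three PBS washes, stained with Hoechst (1 µg/ml) for 20 min at 37 °C and washed. Imaged by fluorescence microscopy; random fields counted for chromatin condensation and nuclear fragmentation.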

Row | Compound | Activity
6 | COc1ccc(-n2cc(C(=O)NC3c4cc5c(cc4[C@@H](c4cc(OC)c(OC)c(OC)c4)[C@H]4C(=O)OC[C@H]34)OCO5)nn2)cc1 (single isomer, unassigned) | Active

test system: DU-145; assay: Induction of apoptosis in human DU145 cells assessed as cell shrinkage at 0.5 to 1 uM after 24 hrs by phase contrast microscopic method; assay type: functional, cell-based; conditions: not given
Summary of the method: (§4)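 DU-145 cells (2x10^5/well) plated overnight; medium replaced with fresh medium containing compound at indicated concentrations for 24 h. Cell morphology examined and photographed by phase-contrast microscopy.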

Row | Compound | Activity
7 | COc1ccc(-n2cc(C(=O)NC3c4cc5c(cc4[C@@H](c4cc(OC)c(OC)c(OC)c4)[C@H]4C(=O)OC[C@H]34)OCO5)nn2)cc1 (single isomer, unassigned) | Active

test system: DU-145; assay: Induction of apoptosis in human DU145 cells assessed as late apoptotic cells at 1 uM after 24 hrs by Annexin V-FITC/propidium iodide staining based flow cytometry (reference value: 1.49%); assay type: functional; conditions: not given

Row | Compound | Activity [%]
8 | COc1ccc(-n2cc(C(=O)NC3c4cc5c(cc4[C@@H](c4cc(OC)c(OC)c(OC)c4)[C@H]4C(=O)OC[C@H]34)OCO5)nn2)cc1 (single isomer, unassigned) | 3.12

test system: DU-145; assay: Antiproliferative activity against human DU145 cells after 48 hrs by MTT assay; assay type: functional, cell-based; conditions: DU-145, 48 h; summary of the method: as §1

Row | Compound | IC50 [nM]
9 | COc1ccc(-n2cc(C(=O)NC3c4cc5c(cc4[C@@H](c4cc(OC)c(OC)c(OC)c4)[C@H]4C(=O)OC[C@H]34)OCO5)nn2)cc1 (single isomer, unassigned) | 990

test system: DU-145; assay: Cell cycle arrest in human DU145 cells assessed as accumulation at G2/M phase at 1 uM after 24 hrs by propidium iodide staining based flow cytometry relative to control; assay type: functional; conditions: not given; summary of the method: as §2

Row | Compound | Activity [%]
10 | COc1ccc(-n2cc(C(=O)NC3c4cc5c(cc4[C@@H](c4cc(OC)c(OC)c(OC)c4)[C@H]4C(=O)OC[C@H]34)OCO5)nn2)cc1 (single isomer, unassigned) | 64.3

test system: MCF7; assay: Antiproliferative activity against human MCF7 cells after 48 hrs by MTT assay; assay type: functional, cell-based; conditions: MCF7, 48 h; summary of the method: as §1

Row | Compound | IC50 [nM]
11 | COc1ccc(-n2cc(C(=O)NC3c4cc5c(cc4[C@@H](c4cc(OC)c(OC)c(OC)c4)[C@H]4C(=O)OC[C@H]34)OCO5)nn2)cc1 (single isomer, unassigned) | 1110

test system: DU-145; assay: Induction of apoptosis in human DU145 cells assessed as late apoptotic cells at 0.5 uM after 24 hrs by Annexin V-FITC/propidium iodide staining based flow cytometry (reference value: 1.49%); assay type: functional; conditions: not given

Row | Compound | Activity [%]
12 | COc1ccc(-n2cc(C(=O)NC3c4cc5c(cc4[C@@H](c4cc(OC)c(OC)c(OC)c4)[C@H]4C(=O)OC[C@H]34)OCO5)nn2)cc1 (single isomer, unassigned) | 1.83

test system: DU-145; assay: Induction of apoptosis in human DU145 cells assessed as early apoptotic cells at 0.5 uM after 24 hrs by Annexin V-FITC/propidium iodide staining based flow cytometry (reference value: 0.56%); assay type: functional; conditions: not given

Row | Compound | Activity [%]
13 | COc1ccc(-n2cc(C(=O)NC3c4cc5c(cc4[C@@H](c4cc(OC)c(OC)c(OC)c4)[C@H]4C(=O)OC[C@H]34)OCO5)nn2)cc1 (single isomer, unassigned) | 6.76

test system: DU-145; assay: Induction of apoptosis in human DU145 cells assessed as early apoptotic cells at 1 uM after 24 hrs by Annexin V-FITC/propidium iodide staining based flow cytometry (reference value: 0.56%); assay type: functional; conditions: not given

Row | Compound | Activity [%]
14 | COc1ccc(-n2cc(C(=O)NC3c4cc5c(cc4[C@@H](c4cc(OC)c(OC)c(OC)c4)[C@H]4C(=O)OC[C@H]34)OCO5)nn2)cc1 (single isomer, unassigned) | 7

test system: DU-145; assay: Antimigratory activity against human DU145 cells at 0.5 to 1 uM after 24 to 48 hrs by phase contrast microscopic based scratch assay; assay type: functional, cell-based; conditions: not given
Summary of the method: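 DU-145 cells seeded at 2x10^5/well and grown to confluence; wound made with a sterile 200 µL tip, debris washed off with PBS. Fresh medium with compound at the indicated concentrations added. Migration followed by phase-contrast microscopy with images at 0, 24 and 48 h.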

Row | Compound | Activity
15 | COc1ccc(-n2cc(C(=O)NC3c4cc5c(cc4[C@@H](c4cc(OC)c(OC)c(OC)c4)[C@H]4C(=O)OC[C@H]34)OCO5)nn2)cc1 (single isomer, unassigned) | Active

test system: DU-145; assay: Induction of apoptosis in human DU145 cells assessed as cell detachment from substratum at 0.5 to 1 uM after 24 hrs by phase contrast microscopic method; assay type: functional, cell-based; conditions: not given; summary of the method: as §4

Row | Compound | Activity
16 | COc1ccc(-n2cc(C(=O)NC3c4cc5c(cc4[C@@H](c4cc(OC)c(OC)c(OC)c4)[C@H]4C(=O)OC[C@H]34)OCO5)nn2)cc1 (single isomer, unassigned) | Active

test system: DU-145; assay: Induction of apoptosis in human DU145 cells assessed as nuclear fragmentation at 0.5 to 1 uM after 24 hrs by Hoechst staining based fluorescence microscopic method; assay type: functional, cell-based; conditions: not given; summary of the method: as §3

Row | Compound | Activity
17 | COc1ccc(-n2cc(C(=O)NC3c4cc5c(cc4[C@@H](c4cc(OC)c(OC)c(OC)c4)[C@H]4C(=O)OC[C@H]34)OCO5)nn2)cc1 (single isomer, unassigned) | Active

test system: DU-145; assay: Induction of apoptosis in human DU145 cells assessed as necrotic cells at 0.5 uM after 24 hrs by Annexin V-FITC/propidium iodide staining based flow cytometry (reference value: 1.65%); assay type: functional; conditions: not given

Row | Compound | Activity [%]
18 | COc1ccc(-n2cc(C(=O)NC3c4cc5c(cc4[C@@H](c4cc(OC)c(OC)c(OC)c4)[C@H]4C(=O)OC[C@H]34)OCO5)nn2)cc1 (single isomer, unassigned) | 0.4

target: DNA topoisomerase 2-alpha (Homo sapiens) (UniProt P11388); assay: Poison activity at recombinant human topoisomerase-2 alpha assessed as linear DNA formation using pHOT1 kDNA as substrate at 100 uM after 10 mins by agarose gel electrophoresis method; conditions: not given
Summary of the method: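 Five units human recombinant topo II, 10 min at 37 °C. Stopped with loading-dye stop buffer; products resolved on 1% agarose gel in TAE (catenated, decatenated, linear DNA).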

Sequence of DNA topoisomerase 2-alpha (Homo sapiens) (P11388 whole entry): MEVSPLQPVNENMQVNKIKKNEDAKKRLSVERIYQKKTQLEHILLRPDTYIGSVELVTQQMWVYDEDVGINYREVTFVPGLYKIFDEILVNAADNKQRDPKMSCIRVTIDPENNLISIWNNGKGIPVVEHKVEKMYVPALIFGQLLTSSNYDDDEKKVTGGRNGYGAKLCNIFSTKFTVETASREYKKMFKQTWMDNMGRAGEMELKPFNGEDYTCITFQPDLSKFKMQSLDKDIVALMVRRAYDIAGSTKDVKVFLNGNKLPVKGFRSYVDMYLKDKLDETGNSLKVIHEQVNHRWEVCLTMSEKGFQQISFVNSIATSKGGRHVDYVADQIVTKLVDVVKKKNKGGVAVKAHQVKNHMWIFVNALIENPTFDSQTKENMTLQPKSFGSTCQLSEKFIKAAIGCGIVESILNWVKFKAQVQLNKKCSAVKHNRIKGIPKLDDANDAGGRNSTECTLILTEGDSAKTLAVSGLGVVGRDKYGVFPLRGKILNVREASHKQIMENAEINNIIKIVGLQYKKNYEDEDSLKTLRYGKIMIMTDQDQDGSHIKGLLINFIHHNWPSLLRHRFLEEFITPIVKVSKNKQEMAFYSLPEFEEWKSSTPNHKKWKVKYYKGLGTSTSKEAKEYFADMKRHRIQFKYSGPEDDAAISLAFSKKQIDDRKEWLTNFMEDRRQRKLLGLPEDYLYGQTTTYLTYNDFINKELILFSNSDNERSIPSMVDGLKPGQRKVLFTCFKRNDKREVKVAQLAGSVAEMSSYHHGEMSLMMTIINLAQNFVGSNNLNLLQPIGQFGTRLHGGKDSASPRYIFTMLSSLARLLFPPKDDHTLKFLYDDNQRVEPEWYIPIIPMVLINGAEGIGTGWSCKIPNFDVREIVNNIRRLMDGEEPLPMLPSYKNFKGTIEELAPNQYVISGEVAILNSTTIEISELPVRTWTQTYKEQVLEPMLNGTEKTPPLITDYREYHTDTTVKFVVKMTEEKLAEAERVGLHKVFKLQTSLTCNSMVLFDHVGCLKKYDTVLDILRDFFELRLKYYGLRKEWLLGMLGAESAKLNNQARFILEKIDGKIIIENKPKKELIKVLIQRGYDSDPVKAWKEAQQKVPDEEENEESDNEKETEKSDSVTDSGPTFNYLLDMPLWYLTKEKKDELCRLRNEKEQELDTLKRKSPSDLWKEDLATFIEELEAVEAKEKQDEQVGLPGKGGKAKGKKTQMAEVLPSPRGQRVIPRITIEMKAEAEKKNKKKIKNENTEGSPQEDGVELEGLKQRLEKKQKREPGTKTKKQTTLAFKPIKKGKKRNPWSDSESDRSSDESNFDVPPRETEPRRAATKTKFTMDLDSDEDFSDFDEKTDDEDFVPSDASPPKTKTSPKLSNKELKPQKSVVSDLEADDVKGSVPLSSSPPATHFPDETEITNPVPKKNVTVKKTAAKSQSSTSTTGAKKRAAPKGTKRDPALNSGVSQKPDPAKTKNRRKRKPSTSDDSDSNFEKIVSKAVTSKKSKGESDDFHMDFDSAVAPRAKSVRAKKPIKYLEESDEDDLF

Row | Compound | Activity
19 | COc1ccc(-n2cc(C(=O)NC3c4cc5c(cc4[C@@H](c4cc(OC)c(OC)c(OC)c4)[C@H]4C(=O)OC[C@H]34)OCO5)nn2)cc1 (single isomer, unassigned) | Active

test system: DU-145; assay: Induction of apoptosis in human DU145 cells after 24 hrs by Annexin V-FITC/propidium iodide staining based flow cytometry; assay type: functional, cell-based; conditions: not given

Row | Compound | Activity
20 | COc1ccc(-n2cc(C(=O)NC3c4cc5c(cc4[C@@H](c4cc(OC)c(OC)c(OC)c4)[C@H]4C(=O)OC[C@H]34)OCO5)nn2)cc1 (single isomer, unassigned) | Dose-dependent effect

test system: DU-145; assay: Induction of apoptosis in human DU145 cells assessed as live cells at 1 uM after 24 hrs by Annexin V-FITC/propidium iodide staining based flow cytometry (reference value: 96.3%); assay type: functional; conditions: not given

Row | Compound | Activity [%]
21 | COc1ccc(-n2cc(C(=O)NC3c4cc5c(cc4[C@@H](c4cc(OC)c(OC)c(OC)c4)[C@H]4C(=O)OC[C@H]34)OCO5)nn2)cc1 (single isomer, unassigned) | 88.89

test system: HepG2; assay: Antiproliferative activity against human HepG2 cells after 48 hrs by MTT assay; assay type: functional, cell-based; conditions: HepG2, 48 h; summary of the method: as §1

Row | Compound | IC50 [nM]
22 | COc1ccc(-n2cc(C(=O)NC3c4cc5c(cc4[C@@H](c4cc(OC)c(OC)c(OC)c4)[C@H]4C(=O)OC[C@H]34)OCO5)nn2)cc1 (single isomer, unassigned) | 2790

test system: DU-145; assay: Induction of apoptosis in human DU145 cells assessed as live cells at 0.5 uM after 24 hrs by Annexin V-FITC/propidium iodide staining based flow cytometry (reference value: 96.3%); assay type: functional; conditions: not given

Row | Compound | Activity [%]
23 | COc1ccc(-n2cc(C(=O)NC3c4cc5c(cc4[C@@H](c4cc(OC)c(OC)c(OC)c4)[C@H]4C(=O)OC[C@H]34)OCO5)nn2)cc1 (single isomer, unassigned) | 91.01

test system: NIH3T3; assay: Antiproliferative activity against mouse NIH/3T3 cells after 48 hrs by MTT assay; assay type: cell-based; conditions: NIH3T3, 48 h; summary of the method: as §1

Row | Compound | IC50 [nM]
24 | COc1ccc(-n2cc(C(=O)NC3c4cc5c(cc4[C@@H](c4cc(OC)c(OC)c(OC)c4)[C@H]4C(=O)OC[C@H]34)OCO5)nn2)cc1 (single isomer, unassigned) | 62900

test system: DU-145; assay: Induction of apoptosis in human DU145 cells assessed as necrotic cells at 1 uM after 24 hrs by Annexin V-FITC/propidium iodide staining based flow cytometry (reference value: 1.65%); assay type: functional; conditions: not given

Row | Compound | Activity [%]
25 | COc1ccc(-n2cc(C(=O)NC3c4cc5c(cc4[C@@H](c4cc(OC)c(OC)c(OC)c4)[C@H]4C(=O)OC[C@H]34)OCO5)nn2)cc1 (single isomer, unassigned) | 0.99

test system: HeLa; assay: Antiproliferative activity against human HeLa cells after 48 hrs by MTT assay; assay type: functional, cell-based; conditions: not given; summary of the method: as §1

Row | Compound | IC50 [nM]
26 | COc1ccc(-n2cc(C(=O)NC3c4cc5c(cc4[C@@H](c4cc(OC)c(OC)c(OC)c4)[C@H]4C(=O)OC[C@H]34)OCO5)nn2)cc1 (single isomer, unassigned) | 6490
